The target in data set [1] is T1, Aβ1–42 (Homo sapiens, UniProt P05067). The experiment in a line: Electron microscopy. The following applies: HRTEM and STEM, Aβ1–42/test peptide 1:5, 37 °C, 72 h. Put shortly: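 HFIP-treated Aβ1–42 (50 μM in 10 mM sodium phosphate buffer, pH 7.4) mixed in equal volumes with test or control tetrapeptide (250 μM, from DMSO stock) to give 1:5, then held 72 h at 37 °C. Peptides alone were imaged too. Samples were fixed on carbon-coated copper grids with 0.5% glutaraldehyde, washed in water, negatively stained with 2% uranyl acetate and imaged at 120 keV.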

Data set [2] has as its system Aβ1–42 toxicity in PC-12 cells. The experiment in a line: MTT cell viability assay, Aβ1–42 co-incubated with tetrapeptides. Type of data set: cell-based. The note with it: calculated from OD570 of MTT assay in PC-12 cells. Put shortly: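 PC-12 cells were grown in F-12K with 5% FBS and 10% horse serum and used at 70% confluence. For the assay, medium was switched to F-12K with 10% FBS, and cells were seeded at 17 000/well overnight. Monomerized Aβ1–42 was added with test peptide (DMSO stock diluted in PBS; 1:1, 1:5, 1:10) for 6 h. MTT was then added for 4 h, followed by DMSO solubilization and OD570. Inhibition % = 100×(OD peptide+Aβ − OD Aβ)/(OD control − OD Aβ).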

The test system of data set [3] is Aβ1–40 toxicity for PC-12 cells. The experiment in a line: MTT cell viability assay with Aβ1–40. The class given is cell-based. The following applies: data not shown.
Data set [4] can be described thus: Electron microscopy of tetrapeptides incubated alone. The note with it: HRTEM and STEM, peptide alone in SPB pH 7.4, 37 °C, 72 h. The class given is physicochemical. Put shortly: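 Test peptide stock (5 mM in DMSO) diluted to 250 μM in 10 mM SPB, pH 7.4, and incubated alone at 37 °C for 72 h. A droplet is fixed on carbon-coated copper grids with 0.5% glutaraldehyde, washed with ultrapure water and negatively stained with 2% uranyl acetate. Grids are imaged by HRTEM/STEM at 120 keV.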

In data set [5] the target is T1, Aβ1–42. Briefly: Circular dichroism secondary structure analysis of Aβ1–42. The class given is biochemical. The note with it: CD, Aβ1–42/peptide 1:5, 12 h, 37 °C. The gist of the method:
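Aβ1–42 (NaOH stock diluted to 20 μM in sodium phosphate buffer) mixed 1:5 with test peptide (TFE stock diluted to 100 μM), 12 h at 37 °C. Spectra taken at 0 and 12 h, 190–260 nm, 37 °C, 1 mm cell, 50 nm/min, 2 nm bandwidth, averaging 3 scans. Buffer blank and inhibitor-alone spectra subtracted, then deconvolution into secondary-structure percentages.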
(In general: Circular dichroism is widely used to follow secondary structure.)

Data set [6] has as its target T1, Aβ1–42. Briefly: ThT fluorescence assay of Aβ1–42 aggregation. The class given is biochemical. The following applies: Aβ1–42 2 μM + peptide 20 μM (1:10), Aβ1–42 alone = 100%, n = 3. Put shortly: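 Aβ1–42 (2 μM) was incubated with test peptide at 1:10 in wells containing ThT (2.5 μM, glycine-NaOH pH 8.5), at 37 °C with shaking at 200 rpm. Fluorescence (ex 445/em 485 nm) was read at intervals over 7 days. Blank was subtracted, and RFU was normalized to the Aβ1–42-alone rise over ThT alone (100%). Triplicates were averaged.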

“Also recorded” adds a separate entry of the source. Where no end group is shown, it is not given here. [ ]: non-standard residue; d: D form. Nva = CCC[C@H](N)C(=O)O; Aib = CC(C)(N)C(=O)O

T1 sequence (P05067 672-713): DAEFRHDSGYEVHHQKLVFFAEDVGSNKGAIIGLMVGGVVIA

Take V[Aib]IA [compound 20]: at Aβ1–42 [1], the “morphology of Aβ1–42 aggregates upon co-incubation” value is “no such aggregates were formed”. Further, the “inhibition (%) of Aβ1–42 (2 μM)” value is reported as 0% in data set [2] (test peptide 2 μM) and 22.0% in data set [2] (test peptide 10 μM). The “inhibition of Aβ1–40 toxicity” value in data set [3] was “did not show inhibition; also recorded: lack of activity”. Moreover, the “self-aggregation of peptide incubated alone” value in data set [4] is given as “did not exhibit any self-aggregation”. The “random coil form of Aβ1–42 co-incubated with inhibitor” value on Aβ1–42 [5] (Aβ1–42 alone at 12 h 42.3%) is on record as 58.5%. The “β-sheet conformation of Aβ1–42 co-incubated with inhibitor” value on Aβ1–42 [5] (Aβ1–42 alone at 12 h 47.1%) stood at 14.2%. The “RFU, time-dependent ThT study” value stood at 6% at Aβ1–42 [6] (at 24 h), 4% on Aβ1–42 [6] (at 3 days), 10.9% on Aβ1–42 [6] (at 5 days) and 11.4% at Aβ1–42 [6] (at 7 days).

For VVI[dF] [compound 43], at Aβ1–42 [1], the “morphology of Aβ1–42 aggregates upon co-incubation” value is recorded as “small truncated aggregates were found in bunches”. Moreover, the “inhibition (%) of Aβ1–42 (2 μM)” value is recorded as 0% in data set [2] (test peptide 2 μM), 0% in data set [2] (test peptide 10 μM) and 4.0% in data set [2] (test peptide 20 μM). In addition, the “self-aggregation of peptide incubated alone” value in data set [4] is given as “large clusters of amorphous aggregates”.

Take Val-Pro-Ile-Ala [compound 19]: the “inhibition (%) of Aβ1–42 (2 μM)” value is 16.0% in data set [2] (test peptide 2 μM), 17.0% in data set [2] (test peptide 10 μM) and 24.0% in data set [2] (test peptide 20 μM).

Consider VV[Nva]A [compound 37], for which the “inhibition (%) of Aβ1–42 (2 μM)” value in data set [2] (test peptide 2 μM) is given as 0%; in data set [2] (test peptide 10 μM), 0%; in data set [2] (test peptide 20 μM) it was 1.0%.

For the substance V[dI]IA [compound 16], the figures for the “inhibition (%) of Aβ1–42 (2 μM)” value in data set [2] (test peptide 2 μM), in data set [2] (test peptide 10 μM) and in data set [2] (test peptide 20 μM) were 20.0%, 20.0% and 27.0%, respectively.

Take V[dP]IA [compound 18]: the “inhibition (%) of Aβ1–42 (2 μM)” value in data set [2] (test peptide 2 μM) was 7.0%; in data set [2] (test peptide 10 μM) it was 20.0%; in data set [2] (test peptide 20 μM), 64.0%.

With [dA]VIA [compound 3], the “inhibition (%) of Aβ1–42 (2 μM)” value in data set [2] (test peptide 2 μM), in data set [2] (test peptide 10 μM) and in data set [2] (test peptide 20 μM) was 0% in each case.

In the case of [dI]VIA [compound 6], the “inhibition (%) of Aβ1–42 (2 μM)” value in data set [2] (test peptide 2 μM), in data set [2] (test peptide 10 μM) and in data set [2] (test peptide 20 μM) was 0% in each case.

Val-Val-Pro-Ala [compound 33]: the “inhibition (%) of Aβ1–42 (2 μM)” value in data set [2] (test peptide 2 μM) is recorded as 0%; in data set [2] (test peptide 10 μM) it was 0%; in data set [2] (test peptide 20 μM), 3.0%.

On to Val-Leu-Ile-Ala [compound 15], for which the results for the “inhibition (%) of Aβ1–42 (2 μM)” value in data set [2] (test peptide 2 μM), in data set [2] (test peptide 10 μM) and in data set [2] (test peptide 20 μM) were 0%, 0% and 13.0%, respectively.

On to VV[dI]A [compound 26], for which the “inhibition (%) of Aβ1–42 (2 μM)” value in data set [2] (test peptide 2 μM), in data set [2] (test peptide 10 μM) and in data set [2] (test peptide 20 μM) was 0% each time.

Take “Val-Val-Ile-Ala [compound 1, reference compound]”: the “inhibition (%) of Aβ1–42 (2 μM)” value was 8.0% in data set [2] (test peptide 2 μM) and 30.0% in data set [2] (test peptide 10 μM).

V[dA]IA [compound 13]: the “inhibition (%) of Aβ1–42 (2 μM)” value in data set [2] (test peptide 2 μM), in data set [2] (test peptide 10 μM) and in data set [2] (test peptide 20 μM) was 0% in each case.

For Val-Ile-Ile-Ala [compound 17], the “inhibition (%) of Aβ1–42 (2 μM)” value in data set [2] (test peptide 2 μM), in data set [2] (test peptide 10 μM) and in data set [2] (test peptide 20 μM) was 0% each time.

Consider Leu-Val-Ile-Ala [compound 5], for which the “inhibition (%) of Aβ1–42 (2 μM)” value in data set [2] (test peptide 2 μM), in data set [2] (test peptide 10 μM) and in data set [2] (test peptide 20 μM) was 0% in each case.

Turning to [Aib][Aib]IA [compound 24], the entries for the “inhibition (%) of Aβ1–42 (2 μM)” value in data set [2] (test peptide 2 μM), in data set [2] (test peptide 10 μM) and in data set [2] (test peptide 20 μM) were 13.0%, 18.0% and 73.0%, respectively.

Turning to [dL]VIA [compound 4], the “inhibition (%) of Aβ1–42 (2 μM)” value in data set [2] (test peptide 2 μM) is 0%; in data set [2] (test peptide 10 μM) it was 0%; in data set [2] (test peptide 20 μM) it was 2.0%.

For Val-Val-Ile-Val [compound 40], the “inhibition (%) of Aβ1–42 (2 μM)” value in data set [2] (test peptide 2 μM) is recorded as 4.0%; in data set [2] (test peptide 10 μM), 13.0%; in data set [2] (test peptide 20 μM), 9.0%.

As to Val-Val-Ile-Phe [compound 44], the “inhibition (%) of Aβ1–42 (2 μM)” value in data set [2] (test peptide 2 μM), in data set [2] (test peptide 10 μM) and in data set [2] (test peptide 20 μM) was 0% throughout.

Regarding VV[Aib]A [compound 34], the “inhibition (%) of Aβ1–42 (2 μM)” value in data set [2] (test peptide 2 μM) was 1.0%; in data set [2] (test peptide 10 μM), 0%; in data set [2] (test peptide 20 μM) it was 11.0%.
